Source: ChEMBL document CHEMBL4138243, “Synthesis, biological evaluation, and metabolic stability of phenazine derivatives as antibacterial agents” (Eur J Med Chem, 2018)
In brackets after ≈: the same amount, converted by molar mass. Activity calls are given as the source filed them. The rule behind the calls is not given here.

Legend:
Staphylococcus aureus [1] = assay: Antibacterial activity against methicillin-resistant Staphylococcus aureus USA300 JE2 after 24 hrs by broth microdilution method; assay type: functional; details: USA300 JE2, 24 h
In short: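 Broth microdilution. Test material taken from a 1 mg/mL DMSO stock and serially diluted 2-fold in Mueller Hinton broth containing 5% DMSO. Wells inoculated with a direct colony suspension at 0.5 McFarland, then incubated statically at 37 °C for 24 h. MIC is the lowest concentration with no growth, read by eye and by OD600. Vancomycin and gentamicin as positive controls. Run in triplicate.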

Escherichia coli [2] = assay: Antibacterial activity against Escherichia coli K-12 after 24 hrs by broth microdilution method; assay type: functional
In short: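 Broth microdilution per ASM Clinical Microbiology Procedures Handbook (3rd ed.); 1 mg/mL DMSO stock serially 2-fold diluted in Mueller Hinton broth with 5% DMSO; inoculum from direct colony suspension at 0.5 McFarland; static incubation 37 °C, 24 h. MIC = lowest concentration without visible growth (eye and OD600). Vancomycin and gentamicin positive controls, medium negative control; triplicate.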

Staphylococcus aureus [3] = assay: Antibacterial activity against methicillin-resistant Staphylococcus aureus USA300 JE2 at 10 times MIC after 6 days by Kirby Bauer method; assay type: functional, organism-based
In short: (§1)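 Mutant-resistance disc assay. Culture grown in Mueller Hinton broth for 4 h, diluted to 1.5 × 10^8 CFU/mL (0.5 McFarland) and spread on Mueller Hinton agar. 6 mm paper discs loaded with compound in DMSO at 10 × MIC. Plates at 37 °C. Inhibition zone diameter read at 24 h. Plates then kept 6 days and checked for colonies growing inside the zone.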

Staphylococcus aureus [4] = assay: Antibacterial activity against methicillin-resistant Staphylococcus aureus USA300 JE2 at 10 times MIC after 24 hrs by Kirby Bauer method; assay type: functional; in short: as §1
Staphylococcus aureus [5] = assay: Antibacterial activity against methicillin-resistant Staphylococcus aureus USA300 JE2 at 10 ug after 24 hrs by Kirby Bauer method; assay type: functional; details: USA300 JE2, 24 h, read-out: DIZ
In short: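 Disc diffusion reference, streptomycin 10 µg. 0.5 McFarland inoculum spread on Mueller Hinton agar with 6 mm discs. Incubated at 37 °C and inhibition zone diameter measured after 24 h.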

Staphylococcus aureus [6] = assay: Induction of membrane damage of methicillin-resistant Staphylococcus aureus USA300 JE2 at MIC after 18 hrs by propidium iodide staining-based flow cytometric method; assay type: functional, organism-based
In short: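 Flow cytometry membrane-permeability assay. […] Propidium iodide stock at 1 mg/mL added, held 15–20 min in the dark, then cells washed three times and resuspended in PBS. Controls: PI-stained untreated cells and cells treated with 70% ethanol.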

Staphylococcus aureus [7] = assay: Induction of biofilm dispersion of methicillin-resistant Staphylococcus aureus USA300 JE2 at 1 to 32 ug/ml after 24 hrs by crystal violet staining-based assay relative to control; assay type: functional, organism-based
In short: (§2)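 Preformed-biofilm dispersion. Gelatin-coated wells seeded with 1 × 10^6 CFU/mL in TSB with 0.5% glucose and grown 24 h at 37 °C. Medium replaced with 2-fold dilutions in fresh TSB with 0.5% glucose, then a further 24 h at 37 °C. Biofilm fixed with methanol, stained with 0.1% crystal violet, dissolved in methanol:acetic acid:water 4:1:5 and read at OD540.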

[8] = Stability in tris buffer at pH 7.4 at 1 uM after 2 hrs by LC-MS/MS method; assay type: physicochemical; details: pH 7.4, 2 h
In short: (§3)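 Stability tested in simulated gastric fluid (pH 1.2), simulated intestinal fluid (pH 6.8) and 50 mM tris buffer (pH 7.4) using literature protocols.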

[9] = Metabolic stability in human liver S9 fraction at 1 uM after 5 to 60 mins by LC-MS/MS method; assay type: ADME, subcellular; details: s9, 1 µM
In short: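 Compounds incubated with human liver S9 fraction, covering phase I and phase II enzymes; depletion followed over incubation time as percent remaining. Mean ± S.D., n = 3.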

[10] = Stability in simulated gastric fluid at pH1.2 at 1 uM after 2 hrs by LC-MS/MS method; assay type: ADME; details: simulated gi fluid, pH 1.2, 2 h; in short: as §3
Escherichia coli [11] = assay: Induction of membrane damage of Escherichia coli K-12 at 2 times MIC after 18 hrs by transmission electron microscopic method; assay type: functional, organism-based
[12] = Stability in simulated intestinal fluid at pH 6.8 at 1 uM after 2 hrs by LC-MS/MS method; assay type: ADME; details: simulated gi fluid, pH 6.8, 2 h; in short: as §3
Staphylococcus aureus [13] = assay: Induction of membrane damage of methicillin-resistant Staphylococcus aureus USA300 JE2 at 2 times MIC after 18 hrs by transmission electron microscopic method; assay type: functional, organism-based
In short: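 TEM. […] Cells washed three times in PBS, then fixed in 2% glutaraldehyde with 2% paraformaldehyde in 0.1 M phosphate buffer.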

Staphylococcus aureus [14] = assay: Inhibition of biofilm formation of methicillin-resistant Staphylococcus aureus USA300 JE2 at 8 times MIC after 24 hrs by crystal violet staining-based assay relative to control; assay type: functional
In short: (§4)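 Biofilm formation inhibition. Gelatin-coated wells received 2-fold dilutions in TSB with 0.5% glucose plus cells at 2 × 10^6 CFU/mL from fresh culture. Incubated at 37 °C for 24 h. Wells gently rinsed, stained with 0.1% crystal violet for 10 min, destained in methanol:acetic acid:water 4:1:5 and read at OD540.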

[15] = Toxicity in Galleria mellonella larvae assessed as survival at 3 ug/ml after 96 hrs relative to control; assay type: organism-based; details: in vivo
Staphylococcus aureus [16] = assay: Bacteriostatic activity against methicillin-resistant Staphylococcus aureus USA300 JE2 at 3 times MIC after 1 to 24 hrs by time killing assay; assay type: functional, organism-based
In short: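 Time-kill. Culture grown in Mueller Hinton broth at 37 °C for 6 h, adjusted to about 7.5 × 10^6 CFU/mL and exposed to 3 × MIC at 37 °C. Samples taken at 0, 1, 2, 3, 4, 6 and 24 h, serially diluted 10-fold in 0.9% saline and plated on Mueller Hinton agar for 24 h at 37 °C. Colonies counted and plotted as log CFU/mL. Triplicate.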

Galleria mellonella = assay: Toxicity in Galleria mellonella larvae assessed as decrease in survival at 0.5 times MIC after 96 hrs; assay type: organism-based; details: in vivo
Staphylococcus aureus [17] = assay: Inhibition of biofilm formation of methicillin-resistant Staphylococcus aureus USA300 JE2 at MIC after 24 hrs by crystal violet staining-based assay relative to control; assay type: functional; in short: as §4
Staphylococcus aureus [18] = assay: Induction of biofilm dispersion of methicillin-resistant Staphylococcus aureus USA300 JE2 at 2 times MIC after 24 hrs by crystal violet staining-based assay relative to control; assay type: functional; in short: as §2
[19] = Cytotoxicity against HCEC after 24 hrs by MTT assay; parameters: species or system Homo sapiens
In short: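 HCEC cells grown in HCEC medium at 37 °C in a hypoxia chamber, seeded 6000 cells/well, left 24 h, then exposed 24 h to 200, 100, 50, 25, 12.5, 6.25 or 0 (vehicle) µg/mL. MTT added from a 2 mg/mL stock for 2 h, formazan dissolved in DMSO, absorbance read at 570 nm.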

Staphylococcus aureus [20] = assay: Induction of biofilm dispersion of methicillin-resistant Staphylococcus aureus USA300 JE2 at MIC after 24 hrs by crystal violet staining-based assay relative to control; assay type: functional; in short: as §2

| Molecule | MIC (Staphylococcus aureus [1]) [µg/mL] | MIC (Escherichia coli [2]; K-12, 24 h) [µg/mL] | also measured |
| --- | --- | --- | --- |
| NC(=O)c1cccc2nc3c(Cl)ccc(Cl)c3nc12 | 128 (≈ 438 µM) | 32 (≈ 110 µM) |  |
| N#CNC(=O)c1cccc2nc3cccc(Cl)c3nc12 | 128 (≈ 453 µM) | 128 (≈ 453 µM) |  |
| Cc1cccc2nc3cccc(C(=O)NS(C)(=O)=O)c3nc12 | 32 (≈ 101 µM) | 32 (≈ 101 µM) | Activity (Staphylococcus aureus [3]): Active |
| COc1cc(Br)c2nc3c(C(=O)O)cccc3nc2c1 | 64 (≈ 192 µM) | 256 (≈ 768 µM) |  |
| N#CNC(=O)c1cccc2nc3cccc(F)c3nc12 | 128 (≈ 481 µM) | 128 (≈ 481 µM) |  |
| COc1ccc2nc3c(C(=O)O)cccc3nc2c1 | 256 (≈ 1010 µM) | 64 (≈ 252 µM) |  |
| CN(C(=O)c1cccc2nc3ccccc3nc12)S(C)(=O)=O | 256 (≈ 812 µM) | 128 (≈ 406 µM) |  |
| COC(=O)c1cccc2nc3cc(OC)cc(Br)c3nc12 | 128 (≈ 369 µM) | 128 (≈ 369 µM) |  |
| COC(=O)c1cccc2nc3cccc(OC)c3nc12 | 128 (≈ 477 µM) | 128 (≈ 477 µM) |  |
| COc1ccc(Br)c2nc3c(C(=O)NC#N)cccc3nc12 | 256 (≈ 717 µM) | 32 (≈ 89.6 µM) |  |
| COc1ccc(OC)c2nc3c(C(=O)O)cccc3nc12 | 64 (≈ 225 µM) | 64 (≈ 225 µM) |  |
| NC(=O)c1cccc2nc3cccc(Cl)c3nc12 | > 256 | 128 (≈ 497 µM) |  |
| CC(C)(C)[Si](C)(C)ON |  |  | Activity (Staphylococcus aureus [3]): Active; diameter of the inhibition zone (DIZ) (Staphylococcus aureus [4]): 11 mm |
| CN(C(=O)c1cccc2nc3cccc(Cl)c3nc12)S(C)(=O)=O | > 256 | 64 (≈ 183 µM) |  |
| CS(=O)(=O)NC(=O)c1cccc2nc3cccc(F)c3nc12 | 64 (≈ 200 µM) | 128 (≈ 401 µM) |  |
| COc1ccc(Br)c2nc3c(C(=O)NS(C)(=O)=O)cccc3nc12 | 128 (≈ 312 µM) | 64 (≈ 156 µM) |  |
| CN[C@@H]1[C@H](O[C@H]2[C@H](O[C@H]3[C@H](O)[C@@H](O)[C@H](N=C(N)N)[C@@H](O)[C@@H]3N=C(N)N)O[C@@H](C)[C@]2(O)C=O)O[C@@H](CO)[C@H](O)[C@H]1O [STREPTOMYCIN] |  |  | zone of inhibition at 10 µg/disc (Staphylococcus aureus [5]): 18 mm |
| O=C(NO)c1cccc2nc3cccc(Cl)c3nc12 | 32 (≈ 117 µM) | 128 (≈ 468 µM) |  |
| CS(=O)(=O)NC(=O)c1cccc2nc3ccccc3nc12 | 128 (≈ 425 µM) | 128 (≈ 425 µM) |  |
| CS(=O)(=O)NC(=O)c1cccc2nc3cccc(Cl)c3nc12 | 2 (≈ 5.96 µM) | 128 (≈ 381 µM) | Activity (Staphylococcus aureus [6]): inactive; Activity (Staphylococcus aureus [7]): inactive; Stability [8]: Stable; Stability [9]: Stable; Stability [10]: Stable; Activity (Escherichia coli [11]): inactive; Stability [12]: Stable; Activity (Staphylococcus aureus [13]): inactive; Activity (Staphylococcus aureus [3]): Active; diameter of the inhibition zone (DIZ) (Staphylococcus aureus [4]): 16 mm; inhibition (INH) (Staphylococcus aureus [14]): 90%; survival at 96 h [15]: 70% |
| O=C(Nc1nnn[nH]1)c1cccc2nc3cccc(Cl)c3nc12 | 32 (≈ 98.2 µM) | 128 (≈ 393 µM) |  |
| COC(=O)c1cccc2nc3c(Cl)ccc(Cl)c3nc12 | 128 (≈ 417 µM) | 64 (≈ 208 µM) |  |
| COc1cc(Br)cc2nc3cccc(C(=O)O)c3nc12 | 128 (≈ 384 µM) | 128 (≈ 384 µM) |  |
| COc1ccc(Br)c2nc3c(C(=O)O)cccc3nc12 | 128 (≈ 384 µM) | 64 (≈ 192 µM) |  |
| CS(=O)(=O)NC(=O)c1cccc2nc3c(Cl)ccc(Cl)c3nc12 | 16 (≈ 43.2 µM) | 64 (≈ 173 µM) | Activity (Staphylococcus aureus [6]): inactive; Activity (Staphylococcus aureus [16]): Active; Stability [8]: Stable; Stability [9]: Stable; Stability [10]: Stable; Activity (Galleria mellonella): Non-Toxic; Activity (Escherichia coli [11]): inactive; inhibition (INH) (Staphylococcus aureus [17]): 82%; Stability [12]: Stable; Activity (Staphylococcus aureus [13]): inactive; Activity (Staphylococcus aureus [3]): Active; diameter of the inhibition zone (DIZ) (Staphylococcus aureus [4]): 19 mm; Activity (Staphylococcus aureus [18]): 61%; IC50 [19]: 208 µM; Activity (Staphylococcus aureus [20]): 42% |
| GENTAMICIN |  |  | MIC (Escherichia coli [2]): 0.25 µg/mL |
| O=C(O)c1cccc2nc3c(Cl)ccc(Cl)c3nc12 | 64 (≈ 218 µM) | 128 (≈ 437 µM) |  |
| COC(=O)c1cccc2nc3cc(Br)cc(OC)c3nc12 | 128 (≈ 369 µM) | 128 (≈ 369 µM) |  |
| N#Cc1cccc2nc3cccc(Cl)c3nc12 | > 256 | 64 (≈ 267 µM) |  |
| COC(=O)c1cccc2nc3cc(OC)ccc3nc12 | 128 (≈ 477 µM) | 64 (≈ 239 µM) |  |
